Assay outcomes deposited in PubChem BioAssay by The Scripps Research Institute Molecular Screening Center.
An excerpt weighted towards active compounds, which were near 3.1% of everything screened.
OX1R antag-1: antagonists of human orexin 1 receptor | O43613 | CHO/OX1R cells, Fluo-8 calcium fluorescence, orexin A | inhibition, % at 5 µM | 330,000 tested, 0.43% active;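 active = inhibition above its plate's threshold, mean inhibition of all tested compounds on the plate plus 3 SD, cut at about 37% in these data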;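 note: 0% = orexin A challenge wells and 100% = SB-334867-A antagonist wells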
GPR7 antagonist: human neuropeptides B/W receptor 1 antagonism; P48145; inhibition, % at 4.4 µM; 290,000 tested, 1.1% active; GPR7-expressing cells, fluorescence antagonist assay; AID 1861; in the data active = inhibition above about 16%, passing the limit was not always enough;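 note: cells stimulated with the agonist NPW; 0% = agonist with vehicle and 100% = vehicle without agonist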
CHO parental Ca: signal in parental CHO cells, OX1R antagonist counter-screen; parental CHO-K1, ATP-induced calcium, Fluo-8 fluorescence; 330,000 tested, 0.63% active; inhibition, % at 5.6 µM;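 active = inhibition above that plate's mean sample inhibition plus 3 SD, cut at about 26% in these data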;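 note: 0% = ATP-challenged DMSO wells and 100% = DMSO wells without ATP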
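Measured by: calcium-sensitive Fluo-8 fluorescence / Test system: CHO parental line / Controls: ATP-challenged DMSO wells low, unchallenged DMSO wells high / Measure: % inhibition / Compound: single nominal dose of 5.6 µM per compound / Replicates: single well per compound, no replicates / Reagent: ATP as calcium-mobilizing challenge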
OX1R antag-2: antagonists of human orexin 1 receptor (OX1R); inhibition, % at 6.6 µM; O43613; AID 485270; OX1R-expressing cells, FRET antagonist read-out; 330,000 tested, 1.8% active; in the data active = inhibition mostly above about 38%, no sharp cut-off; inactive = mostly below about 40%;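 note: 0% = agonist challenge alone and 100% = reference antagonist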
GalR3 antag: human GalR3 antagonism | inhibition, % at 3 µM | 360,000 tested, 0.44% active | HEK293 GalR3-CNG cAMP membrane potential fluorescence; galR3 body fused to GalR1 C-terminus | AID 651719;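 active = inhibition above the screen-wide average plus 3 SD, cut at about 13% in these data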;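 note: forskolin and galanin both at EC90 stimulate the cells; cAMP rise reported by CNG channel membrane potential dye signal; 0% = forskolin plus galanin with DMSO and 100% = forskolin alone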
Target sequence (O60755 1-299 limits assumed): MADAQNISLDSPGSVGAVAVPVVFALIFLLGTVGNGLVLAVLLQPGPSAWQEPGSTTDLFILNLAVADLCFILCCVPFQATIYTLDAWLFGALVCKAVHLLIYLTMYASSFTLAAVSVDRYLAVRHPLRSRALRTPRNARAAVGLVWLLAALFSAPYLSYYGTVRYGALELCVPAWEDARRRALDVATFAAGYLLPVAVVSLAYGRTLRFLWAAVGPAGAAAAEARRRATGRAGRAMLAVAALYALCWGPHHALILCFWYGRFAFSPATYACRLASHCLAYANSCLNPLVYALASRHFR
OX1R Fluo8 conf: confirmation of human orexin 1 receptor antagonists. 1,100 tested, 38% active. AID 492963. shares compounds with OX1R antag-1. CHO/OX1R cells, orexin A calcium Fluo-8 fluorescence. inhibition, % at 5 µM; in the data active = inhibition above about 29%;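 note: 0% = agonist challenge alone and 100% = reference antagonist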
CHO Ca counter: counter-screen: parental CHO calcium response change, triplicate | shares compounds with OX1R antag-1 | inhibition, % at 5.6 µM | 1,100 tested, 9.3% active | parental CHO-K1, ATP-induced calcium, Fluo-8 fluorescence;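 active = inhibition above a per-plate limit, the mean inhibition of that plate's test compounds plus 3 SD, cut at about 25% in these data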;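 note: 0% = ATP challenge with DMSO and 100% = DMSO without ATP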
OX1R HTRF conf: OX1R (human) antagonism, HTRF confirmed; shares compounds with OX1R antag-2; OX1R-expressing cells, HTRF antagonist assay; inhibition, % at 6.6 µM; 1,800 tested, 49% active; in the data active = inhibition above about 55%;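 note: CHO cells expressing OX1R stimulated with orexin A at about EC80; 0% = agonist challenge alone and 100% = reference antagonist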
CHO-K1 HTRF cnt: counter-screen: parental CHO-K1 HTRF response; shares compounds with OX1R antag-2; parental CHO-K1 cells, HTRF counterscreen; inhibition, % at 6.6 µM; 1,800 tested, 48% active; in the data active = inhibition above about 17%;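 note: 0% = agonist challenge with vehicle and 100% = vehicle alone without agonist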
Active calls of the source: *; nt = no result shown.

SMILES	OX1R antag-1	GPR7 antagonist	CHO parental Ca	OX1R antag-2	GalR3 antag	OX1R Fluo8 conf	CHO Ca counter	OX1R HTRF conf	CHO-K1 HTRF cnt
Cc1ccc(C)c(OCCC(=O)NNC(=O)c2ccccc2)c1	18	nt	8	14	-3	-4	-3	nt	nt
Cc1ccc(C2NC(=O)c3n[nH]c(C)c32)cc1 (stereo not drawn)	nt	nt	nt	nt	7	nt	nt	nt	nt
CCOC(=O)C1CSCCS(=O)(=O)N1Cc1cccc(F)c1 (stereo not drawn)	nt	nt	nt	nt	-8	nt	nt	nt	nt
CN1C(=O)C2(OCC(C)([N+](=O)[O-])CO2)c2ccccc21 (stereo not drawn)	0	-5	-11	10	-13	nt	nt	nt	nt
Cc1ccc(S(=O)(=O)N2CCOCC2)cc1NC(=O)COC(=O)CCc1c[nH]c2ccccc12	32	nt	-9	30	4	-2	-14	nt	nt
COc1ccc2cc(C(=O)/C=C/c3cc(OC)c(O)c(OC)c3)ccc2c1	35	-5	-15	62*	1	49*	-1	75*	-9
CCN(C(=O)CO/N=C/c1ccc(OC)cc1OC)c1c(N)n(Cc2ccccc2)c(=O)[nH]c1=O	69*	nt	-25	92*	-1	67*	-9	93*	-2
CCc1ccc(C(=O)Cn2cnc3cc([N+](=O)[O-])ccc3c2=O)cc1	-16	-3	-8	29	-5	nt	nt	nt	nt
O=C(Nc1ncc([N+](=O)[O-])s1)C1CC(=O)N(c2ccc(F)cc2)C1 (stereo not drawn)	-17	1	16	26	-9	nt	nt	nt	nt
O=C(N/N=C/c1cn(-c2cccs2)nc1-c1ccccc1)c1ccccc1Cl	-14	-13	-1	12	-4	nt	nt	nt	nt
CCN(CC(=O)Nc1c(F)cccc1F)C(=O)CCc1nc2ccccc2c(=O)[nH]1	8	nt	-1	28	-1	nt	nt	nt	nt
CCc1sc(C(=O)Nc2nc(-c3ccccn3)cs2)cc1C	38	nt	-11	52*	nt	19	-7	32	10
OCc1ccccc1OCc1ccccc1	nt	nt	nt	nt	4	nt	nt	nt	nt
CC(C)n1c(=O)[nH][nH]c1=S	39*	-3	11	63*	-4	55*	4	79*	12
CNc1oc(-c2cccc3ccccc23)nc1C#N	92*	-4	-15	90*	-5	68*	-2	94*	5
CCCCNc1ccc(C(F)(F)F)cc1S(=O)(=O)NCCc1ccc(F)cc1	47	nt	12	8	-4	-7	-9	nt	nt
CC(=O)c1c(C)[nH]c(C(=O)CSc2nc3ccccc3c(=O)n2CCCO)c1C	28	-7	-11	1	-5	14	-3	nt	nt
CCc1nc2ccc(C(=O)NCCCN(C)C)cn2c1N(CC)CCOC	nt	nt	nt	nt	2	nt	nt	nt	nt
Cc1ccc(OC2CCN(C(=O)[C@@H](Cc3ccccc3)NC(=O)[C@H]3O[C@@H](n4ccc(=O)[nH]c4=O)[C@H](O)[C@@H]3O)CC2)cc1	nt	nt	nt	nt	-2	nt	nt	nt	nt
COC(=O)[C@]12CCCCC=C1N(Cc1ccc3c(c1)OCO3)C(=O)[C@H](CC(=O)NCc1cccc3ccccc13)C2	nt	nt	nt	nt	-1	nt	nt	nt	nt
COc1ccccc1C(=O)Nc1nnc(-c2ccco2)s1	55*	-3	-31	59*	-1	12	-1	56*	6
C=CCN1C(=O)c2ccc(C(=O)N(C)CC(=O)Nc3c(C)cccc3C)cc2C1=O	-19	nt	-7	25	2	nt	nt	nt	nt
Cc1c(C(=O)OCC(=O)NCCN2C(=O)CSC2=O)oc2c1ccc1ccccc12	22	0	-5	77*	-1	33*	-8	88*	11
O=C(O)CN1C(=O)/C(=C/c2cccc(Cl)c2)Oc2ccccc21	32	-9	-8	77*	-9	13	-3	66*	11
Cc1nc2ccc(-c3nc4ccccc4o3)cc2[nH]1	50*	12	-6	105*	2	33*	-2	94*	1
CN(C)/C=C/C1=C([N+](=O)[O-])C(c2cccc([N+](=O)[O-])c2)NC(=O)N1 (stereo not drawn)	36	-8	-8	88*	-8	0	1	37	29*
CSc1cc(C)c(OCC(=O)Nc2ccc(NC(C)=O)cc2)c(C)c1	28	2	-9	34	-8	14	-1	nt	nt
